Source: ChEMBL document CHEMBL1949610, “Selection of cyclic-peptide inhibitors targeting Aurora kinase A: problems and solutions” (Bioorg Med Chem, 2011)
Activity calls are given as the source filed them. No cut-off for these calls is given here. Positions of bridges follow the written chain, without caps; N, C: chain ends. Residues, ends and D or L forms follow the SMILES beside them.

Legend:
[1] = target: T1, Aurora kinase A (Homo sapiens) (UniProt O14965); assay: Inhibition of human aurora A assessed as [gamma-33P]ATP incorporation into kemptide substrate at 10 uM after 40 mins by liquid scintillation counting
T1 sequence (whole entry): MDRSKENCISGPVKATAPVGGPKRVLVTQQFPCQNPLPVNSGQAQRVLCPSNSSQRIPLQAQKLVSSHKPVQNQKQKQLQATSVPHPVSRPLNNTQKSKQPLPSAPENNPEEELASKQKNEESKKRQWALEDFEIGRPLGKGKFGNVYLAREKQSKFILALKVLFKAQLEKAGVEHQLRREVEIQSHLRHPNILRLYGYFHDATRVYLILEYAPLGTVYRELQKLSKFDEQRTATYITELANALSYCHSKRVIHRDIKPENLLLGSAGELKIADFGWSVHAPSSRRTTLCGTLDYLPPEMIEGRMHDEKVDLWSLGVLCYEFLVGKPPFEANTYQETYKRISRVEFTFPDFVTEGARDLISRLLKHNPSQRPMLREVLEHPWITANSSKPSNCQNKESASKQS

[2] = target: Dual specificity protein kinase CLK2 (Homo sapiens) (UniProt P49760); assay: Inhibition of CLK2 assessed as [gamma-33P]ATP incorporation into AKRRRLSSLRA substrate at 10 uM after 40 mins by liquid scintillation counting
[3] = Inhibition of PKA assessed as [gamma-33P]ATP incorporation into kemptide substrate at 10 uM after 40 mins by liquid scintillation counting
[4] = target: T1, Aurora kinase A (Homo sapiens); assay: Competitive inhibition of human aurora A using kemptide as a substrate by double reciprocal plot analysis
How it was run: (§1)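 Kinetics run in duplicate: 0.5 nM Aurora A, 100 μM [γ-³²P]ATP, Kemptide at 25, 50 and 200 μM, inhibitor at 0, 10 and 50 μM, in 20 mM MOPS, 10 mM MgCl, pH 7, 0.01% BSA, 2.5% DMSO. Data shown as double-reciprocal plots and fit to competitive, noncompetitive, mixed and uncompetitive models.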

[5] = target: T1, Aurora kinase A (Homo sapiens); assay: Un-competitive inhibition of human aurora A using kemptide as substrate by double reciprocal plot analysis; how it was run: as §1
Aurora kinase A = target: T2, Aurora kinase A (Homo sapiens, UniProt O14965); assay: Mixed type inhibition of human aurora A using kemptide as a substrate by double reciprocal plot analysis; how it was run: as §1
T2 sequence (O14965 whole entry): T1 sequence (whole entry)

Chain of Dual specificity protein kinase CLK2 (Homo sapiens) (P49760 whole entry, looked up): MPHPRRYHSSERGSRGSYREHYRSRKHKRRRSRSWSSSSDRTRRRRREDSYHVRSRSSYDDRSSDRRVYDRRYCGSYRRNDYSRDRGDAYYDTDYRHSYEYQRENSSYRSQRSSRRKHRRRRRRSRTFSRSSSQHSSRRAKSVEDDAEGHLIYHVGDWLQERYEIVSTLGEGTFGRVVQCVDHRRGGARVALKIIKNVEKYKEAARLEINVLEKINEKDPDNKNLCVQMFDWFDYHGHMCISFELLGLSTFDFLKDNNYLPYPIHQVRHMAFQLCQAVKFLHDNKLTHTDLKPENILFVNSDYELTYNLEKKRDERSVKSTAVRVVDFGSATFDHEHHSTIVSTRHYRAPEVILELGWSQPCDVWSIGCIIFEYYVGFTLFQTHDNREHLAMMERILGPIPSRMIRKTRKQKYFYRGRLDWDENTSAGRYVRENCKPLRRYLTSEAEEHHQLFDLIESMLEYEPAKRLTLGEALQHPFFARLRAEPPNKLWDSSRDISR

SMILES	inhibition [1]	inhibition [2]	inhibition [3]	Kic [4]	Kiuc [5]	Ki (Aurora kinase A)
CC(C)C[C@@H]1NC(=O)[C@H](Cc2ccccc2)NC(=O)[C@H](CCCNC(=N)N)NC(=O)[C@@H]2CCCN2C(=O)[C@@H](N)CSSC[C@@H](C(=O)NCC(N)=O)NC(=O)[C@H](Cc2c[nH]c3ccccc23)NC(=O)[C@@H]2CCCN2C1=O (H-CPRFLPWCG-NH2; disulfide 1-8)	Active	inactive	inactive	–	–	–
CC(C)C[C@@H]1NC(=O)[C@H](Cc2c[nH]c3ccccc23)NC(=O)[C@H](Cc2c[nH]c3ccccc23)NC(=O)[C@@H]2CCCN2C(=O)[C@H](CCCNC(=N)N)NC(=O)[C@H]([C@@H](C)O)NC(=O)[C@@H](N)CSSC[C@@H](C(=O)NCC(N)=O)NC1=O (H-CTRPWWLCG-NH2; disulfide 1-8)	Active	inactive	inactive	10.4 µM	17.6 µM	27.2 µM
